This is an account of results in ChEMBL document CHEMBL3627632, “Novel 1,4-naphthoquinone-based sulfonamides: Synthesis, QSAR, anticancer and antimalarial studies” (Eur J Med Chem, 2015).

Bounds are passed on as bounds.

Usually IC50 stands for the midpoint of a concentration-inhibition curve.

Experiment [1] can be described thus: Cytotoxicity against HuCCa1 cells after 48 hrs by MTT assay. The following applies: Homo sapiens, HuCC-A1, 48 h. The format is functional, cell-based. The gist of the method:
(§1)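 Adherent cells seeded at 10,000-20,000 per well and preincubated 24 h at 37 °C, 5% CO2. Serial dilutions of compound added in an equal volume of medium, DMSO as negative control, then 48 h further incubation. Surviving cells measured by MTT. IC50 is the concentration giving 50% growth inhibition relative to the DMSO control.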
(Formazan colour is commonly taken as a measure of viable cells.)

The subject of experiment [2] is A549. Kind of experiment: Cytotoxicity against human A549 cells after 48 hrs by MTT assay. The format is functional, cell-based. The following applies: A549, 48 h. The method, boiled down:
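Adherent cells seeded at 10,000-20,000 per well and preincubated 24 h at 37 °C, 5% CO2. Serial dilutions of compound added in an equal volume of medium, DMSO as negative control, then 48 h further incubation. Surviving cells measured by MTT.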

The test system of experiment [3] is HepG2. The experiment in a line: Cytotoxicity against human HepG2 cells after 48 hrs by MTT assay. The format is functional, cell-based. The following applies: HepG2, 48 h. The method, boiled down: as §1
Experiment [4] in a line: Cytotoxicity against human MOLT3 cells after 48 hrs by XTT assay. The format is functional, cell-based. The following applies: MOLT-3, 48 h. The method, boiled down:
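Suspension MOLT-3 cells seeded at 10,000-20,000 per well and preincubated 24 h at 37 °C, 5% CO2. Compound serial dilutions added in an equal volume of medium, DMSO as negative control, then 48 h. Surviving cells measured by XTT. IC50 is the concentration inhibiting growth 50% relative to the DMSO control.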

The test system of experiment [5] is Plasmodium falciparum. Kind of experiment: Antimalarial activity against multidrug-resistant Plasmodium falciparum K1 infected in human erythrocytes after 48 hrs by [3H]hypoxanthine incorporation assay. The format is functional, organism-based. The method, boiled down: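 K1 parasites kept in RPMI 1640 with 20 mM HEPES, 32 mM NaHCO3, 10% human serum and 3% erythrocytes, at 37 °C under 3% CO2. Ring-stage culture (1.5% haematocrit, 1% parasitemia) was exposed to compound for 24 h at 0.1% DMSO final. 0.5 µCi [3H]hypoxanthine was then added for a further 24 h. Incorporation was scintillation-counted, and growth was expressed as treated/untreated cpm ×100.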

The subject of experiment [6] is Vero. The experiment in a line: Cytotoxicity against African green monkey Vero cells after 4 days by GFP detection method. In kind it is cell-based. The following applies: Chlorocebus sabaeus, 96 h. The method, boiled down:
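Vero cells stably transfected with pEGFP-N1, kept in MEM with 10% heat-inactivated FBS, 2 mM L-glutamine, 1 mM pyruvate, 0.8 mg/mL geneticin at 37 °C, 5% CO2. Cells at 3.3 × 10^4 cells/mL added to compounds prediluted in 0.5% DMSO, 384-well, 4 days. GFP fluorescence read at ex 485/em 535 nm, day-0 background subtracted. IC50 from 6-point 3-fold dilution curves.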

The mark [7] stands for this setting: Plasmodium falciparum, K1, read-out: IC50.

Regarding `O=C1C(Cl)=C(Nc2ccc(S(=O)(=O)NCCc3ccccn3)cc2)C(=O)c2ccccc21`, the IC50 in experiment [1] was 5.88 µM; in experiment [2], 31.4 µM; in experiment [3], 10.3 µM; in experiment [4] it was 1.37 µM; in experiment [5] it was “Not Active”; in experiment [6], 99.9 µM.

With `O=C1C(Cl)=C(Nc2ccc(S(=O)(=O)NCCc3ccccc3)cc2)C(=O)c2ccccc21`, the IC50 is 4.93 µM in experiment [1]; 11.2 µM in experiment [2]; 6.27 µM in experiment [3]; 2.18 µM in experiment [4]; “Not Active” in experiment [5]; more than 107 µM in experiment [6].

Regarding `COc1ccc(CCNS(=O)(=O)c2ccc(NC3=C(Cl)C(=O)c4ccccc4C3=O)cc2)cc1OC`, the concentration for half-maximal inhibition (IC50) turned out to be 5.5 µM in experiment [1]; 13 µM in experiment [2]; 6.07 µM in experiment [3]; 2.05 µM in experiment [4]; 9.96 µM in experiment [5] (setting [7]); 21.1 µM in experiment [6].

For the molecule `O=C1C(Cl)=C(Nc2ccc(S(=O)(=O)NCc3ccccn3)cc2)C(=O)c2ccccc21`, the 50% inhibitory concentration (IC50) in experiment [1] is 5 µM; in experiment [2], 5.88 µM; in experiment [3], 3.3 µM; in experiment [4] it was 1.37 µM; in experiment [5], “Not Active”; in experiment [6], 10.8 µM.

With `O=C1C(Cl)=C(Nc2ccc(S(=O)(=O)N3CCc4ccccc4C3)cc2)C(=O)c2ccccc21`, the IC50 in experiment [1] came out at 57.8 µM; in experiment [2], 48.4 µM; in experiment [3], 36.9 µM; in experiment [4], 8.56 µM; in experiment [5] (setting [7]), 14.7 µM; in experiment [6], 20.3 µM.

`COc1cc2c(cc1OC)CN(S(=O)(=O)c1ccc(NC3=C(Cl)C(=O)c4ccccc4C3=O)cc1)CC2`: the IC50 in experiment [1] was found to be 5.21 µM; in experiment [2] it was 20.2 µM; in experiment [3], 14.4 µM; in experiment [4], 1.73 µM; in experiment [5] (setting [7]), 2.8 µM; in experiment [6], 0.944 µM.

Take `O=C1C(Cl)=C(Nc2cccc(S(=O)(=O)NCCc3ccccn3)c2)C(=O)c2ccccc21`: the IC50 in experiment [1] was 5.77 µM; in experiment [2] it was 3.93 µM; in experiment [3], 5.13 µM; in experiment [4], 2.2 µM; in experiment [5], “Not Active”; in experiment [6] it was 20.2 µM.

For `O=C1C(Cl)=C(Nc2cccc(S(=O)(=O)NCCc3ccccc3)c2)C(=O)c2ccccc21`, the IC50 came to 9.47 µM in experiment [1]; 31.1 µM in experiment [2]; 12.8 µM in experiment [3]; 3.3 µM in experiment [4]; 6.3 µM in experiment [5] (setting [7]); 3.85 µM in experiment [6].

For the molecule `COc1ccc(CCNS(=O)(=O)c2cccc(NC3=C(Cl)C(=O)c4ccccc4C3=O)c2)cc1OC`, the IC50 in experiment [1] was found to be 8.5 µM; in experiment [2] it was 27.2 µM; in experiment [3], 9.49 µM; in experiment [4], 4.95 µM; in experiment [5] (setting [7]) it was 10.1 µM; in experiment [6], 3.76 µM.

For `O=C1C(Cl)=C(Nc2cccc(S(=O)(=O)NCc3ccccn3)c2)C(=O)c2ccccc21`, the IC50 in experiment [1] was 3.66 µM; in experiment [2] it was 2.31 µM; in experiment [3] it was 4.56 µM; in experiment [4], 2.38 µM; in experiment [5], “Not Active”; in experiment [6], 2.82 µM.

`O=C1C(Cl)=C(Nc2cccc(S(=O)(=O)N3CCc4ccccc4C3)c2)C(=O)c2ccccc21`: the IC50 in experiment [1] came to 6.08 µM; in experiment [2] it was 21.9 µM; in experiment [3], 11 µM; in experiment [4], 1.92 µM; in experiment [5] (setting [7]), 7.27 µM; in experiment [6], 4.2 µM.

Regarding `COc1cc2c(cc1OC)CN(S(=O)(=O)c1cccc(NC3=C(Cl)C(=O)c4ccccc4C3=O)c1)CC2`, the half-maximal inhibitory concentration (IC50) in experiment [1] was determined as 26.4 µM; in experiment [2], 63.1 µM; in experiment [3] it was 43.3 µM; in experiment [4], 2.34 µM; in experiment [5] (setting [7]) it was 8.79 µM; in experiment [6], 11.2 µM.

Regarding `O[C@@H](c1cc(C(F)(F)F)nc2c(C(F)(F)F)cccc12)[C@H]1CCCCN1` (relative stereo) [(S,R)-MEFLOQUINE], the 50% inhibitory concentration (IC50) in experiment [5] (setting [7]) stood at 0.0269 µM.

In the case of `C[C@H]1[C@@H](O)O[C@@H]2O[C@@]3(C)CC[C@H]4[C@H](C)CC[C@@H]1[C@@]24OO3` [ARTENIMOL], in experiment [5] (setting [7]), the IC50 was found to be 0.00142 µM.

For the molecule `COc1cccc2c1C(=O)c1c(O)c3c(c(O)c1C2=O)C[C@@](O)(C(=O)CO)C[C@@H]3O[C@H]1C[C@H](N)[C@H](O)[C@H](C)O1` [DOXORUBICIN], it took 0.42 µM to reach half-maximal inhibition in experiment [1] (IC50).

In turn, `Cc1c2ccncc2c(C)c2c1[nH]c1ccccc12` [ELLIPTECINE] registered an IC50 in experiment [6] of 4.05 µM.

Consider `COc1cc([C@@H]2c3cc4c(cc3[C@@H](O[C@@H]3O[C@@H]5CO[C@@H](C)O[C@H]5[C@H](O)[C@H]3O)[C@H]3COC(=O)[C@H]23)OCO4)cc(OC)c1O` [ETOPOSIDE], for which the values for the 50% inhibitory concentration (IC50) in experiment [3] and in experiment [4] were 34 µM and 0.041 µM, respectively.
